# Reference: ChEMBL document CHEMBL4373656, “A MedChem toolbox for cereblon-directed PROTACs” (Medchemcomm, 2019)
# Calls of active or inactive are those of the source. The rule behind the calls is not given here. *1 amine or outer side, *2 acyl side, *3 side chain or, on linkers, in order; H or OH if unused. Where a SMILES comes first, the peptide text is derived from it. The star is where a group is joined. X1 = O=C1CCC(N2C(=O)c3cccc(NCCCOCCCCOCCCN*)c3C2=O)C(=O)N1; Suc = O=C(CCC(=O)[*:2])[*:1]
# Key:
# [1] = biological target: T1, Cereblon/Ikaros (Homo sapiens) (UniProt Q96SW2+Q13422); assay: Protac activity at CRBN/ IKZF1 in human MM1S cells assessed as CRBN degradation at 100 nM to 1 uM after 16 hrs by Western blot analysis; format: cell-based
# Summary of the method: (§1)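 MM1S multiple myeloma cells were exposed to each compound for 16 h at the indicated concentrations, including 100 nM and 1 μM. Lysates were analysed by western blot for CRBN and for the neo-substrate IKZF1.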
# [2] = biological target: T1, Cereblon/Ikaros (Homo sapiens); assay: Protac activity at CRBN/ IKZF1 in human MM1S cells assessed as IKZF1 degradation by measuring IKZF1/tubulin ratio at 0.1 uM after 16 hrs by Western blot analysis relative to tubulin; format: cell-based; design: unit not given here; summary of the method: as §1
# [3] = biological target: T1, Cereblon/Ikaros (Homo sapiens); assay: Protac activity at CRBN/ IKZF1 in human MM1S cells assessed as Bax protein expression at 0.1 to 10 uM after 16 hrs by Western blot analysis relative to tubulin; format: cell-based
# [4] = biological target: T1, Cereblon/Ikaros (Homo sapiens); assay: Protac activity at CRBN/ IKZF1 in human MM1S cells assessed as reduction in IKZF1 degradation at 0.001 to 0.01 uM after 16 hrs by Western blot analysis; format: cell-based
# MM1.S = assay: Antiproliferative activity against human MM1S cells at 1 nM to 10 uM after 4 hrs by CellTiter-Glo assay; format: functional, cell-based
Compound,Activity [1],Ratio [2],Activity [3],Activity [4],Activity (MM1.S)
O=C(CC12CC3CC(CC(C3)C1)C2)NCCCOCCCCOCCCNc1cccc2c1C(=O)N(C1CCC(=O)NC1=O)C2=O (stereo not given),inactive,30,,,
Cc1ncsc1-c1ccc(CNC(=O)[C@@H]2C[C@@H](O)CN2C(=O)[C@@H](NC(=O)CCCCOCCCCCOCCCCCCNc2cccc3c2C(=O)N(C2CCC(=O)NC2=O)C3=O)C(C)(C)C)cc1 (stereo not given in full),,99,,,
O=C(CC12CC3CC(CC(C3)C1)C2)NCCCOCCOCCOCCCNc1cccc2c1C(=O)N(C1CCC(=O)NC1=O)C2=O (stereo not given),inactive,24,,,
O=C1CCC(N2C(=O)c3cccc(NCCOCCOCCNc4cccc5c4C(=O)N(C4CCC(=O)NC4=O)C5=O)c3C2=O)C(=O)N1 (stereo not given),,79,,,
O=C(CC12CC3CC(CC(C3)C1)C2)NCCOCCOCCNc1cccc2c1C(=O)N(C1CCC(=O)NC1=O)C2=O (stereo not given),inactive,7.1,,Active,Active

# The next lines start with results.
Activity [1],Ratio [2],Activity [3],Activity [4],Compound,Activity (MM1.S)
,,inactive,,CSCC[C@H](NC(=O)[C@@H]1CCCN1C(=O)[C@@H](NC(=O)CCC(=O)NCCCOCCCCOCCCNc1cccc2c1C(=O)N(C1CCC(=O)NC1=O)C2=O)C(C)C)C(=O)N[C@@H](CC(C)C)C(=O)N[C@@H](CCCCN)C(=O)O (stereo not given in full) ({X1-Suc}-VPMLK-OH),
inactive,16,,,O=C(CC12CC3CC(CC(C3)C1)C2)NCCOCCOCCOCCNc1cccc2c1C(=O)N(C1CCC(=O)NC1=O)C2=O (stereo not given),
inactive,15,,,O=C(CC12CC3CC(CC(C3)C1)C2)NCCCOCCOCCCNc1cccc2c1C(=O)N(C1CCC(=O)NC1=O)C2=O (stereo not given),
